OX1R antag-1 – blocks the human orexin 1 receptor; inhibition, % at 6.6 µM; AID 485270; OX1R-expressing cells, FRET antagonist read-out; 330,000 compounds, 1.8% hits; O43613; in the data active = inhibition mostly above about 38%, no sharp cut-off; inactive = mostly below about 40%;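 also: 0% = agonist challenge alone and 100% = reference antagonist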
V1aR counter – V1a receptor agonism, counter-screen for OXTR agonists | AID 2797 | CHO-V1R cells, Fluo-8 calcium fluorescence, agonist mode; 0% DMSO, 100% 3 nM vasopressin | P37288 | activation, % at 3 µM | 320,000 compounds, 0.25% hits;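 active = activation above the mean activation of all tested compounds plus 3 SD, per screening run, cut at about 20% in these data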;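 also: signal is peak over basal fluorescence ratio across a 100 second FLIPR read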
OXTR ag – human OXTR agonism. activation, % at 3 µM. 320,000 compounds, 0.32% hits. CHO-OTR cells, Fluo-8 calcium fluorescence; normalized: DMSO 0%, oxytocin 100%;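 active = activation above the mean of all tested compounds plus 3 SD, cutoff set per screening run, cut at about 20% in these data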;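 also: peak over basal fluorescence ratio from a 100 s FLIPR kinetic read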
Target sequence (P30559 whole entry, looked up): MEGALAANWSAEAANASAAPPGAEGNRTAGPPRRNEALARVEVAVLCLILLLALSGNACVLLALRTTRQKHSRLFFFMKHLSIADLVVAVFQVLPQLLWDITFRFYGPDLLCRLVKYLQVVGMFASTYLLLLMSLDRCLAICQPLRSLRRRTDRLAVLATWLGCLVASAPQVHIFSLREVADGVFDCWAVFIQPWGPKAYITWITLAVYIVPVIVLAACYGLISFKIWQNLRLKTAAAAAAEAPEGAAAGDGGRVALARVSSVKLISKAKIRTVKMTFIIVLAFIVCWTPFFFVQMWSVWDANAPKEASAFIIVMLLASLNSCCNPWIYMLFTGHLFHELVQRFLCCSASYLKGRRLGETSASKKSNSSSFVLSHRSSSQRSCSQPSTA
OX1R antag-2 – human HCRTR1 antagonism; inhibition, % at 5 µM; AID 434989; 330,000 compounds, 0.43% hits; CHO/OX1R cells, Fluo-8 calcium fluorescence, orexin A; O43613;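 active = inhibition above its plate's threshold, mean inhibition of all tested compounds on the plate plus 3 SD, cut at about 37% in these data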;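 also: 0% = orexin A challenge wells and 100% = SB-334867-A antagonist wells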
OXTR potentiate – human OXTR potentiation. P30559. CHO-OTR cells, Fluo-8 calcium fluorescence, potentiator mode; 0% = oxytocin EC15, 100% = EC100. activation, % at 3 µM. 320,000 compounds, 0.061% hits. AID 2445;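 active = activation above that plate's cutoff, the mean activation of tested compounds plus 3 SD, cut at about 6.6% in these data, passing the limit was not always enough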;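 also: 100% uses oxytocin at 75 nM as the full agonist control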
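Measured by – Fluo-8 calcium dye fluorescence · Test system – human OTR in CHO cells · Dosing – one concentration, 3.0 µM compound · Controls – EC15 oxytocin alone as 0%, 75 nM oxytocin as 100% · Evaluation – normalized max/min fluorescence ratio, % activation · Timing – 6 min pre-incubation, 100 s read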
CHO parental Ca – signal in parental CHO cells, OX1R antagonist counter-screen. inhibition, % at 5.6 µM. 330,000 compounds, 0.63% hits. parental CHO-K1, ATP-induced calcium, Fluo-8 fluorescence;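 active = inhibition above that plate's mean sample inhibition plus 3 SD, cut at about 26% in these data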;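 also: 0% = ATP-challenged DMSO wells and 100% = DMSO wells without ATP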
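Test system: untransfected parental CHO cell line; also added: ATP stimulus; dosing: 5.6 µM, single dose; signal: calcium-sensitive Fluo-8 fluorescence; measure: percent inhibition of ATP-evoked calcium rise, normalized to controls; benchmarks: low control ATP plus DMSO, high control DMSO only; replication: one well per compound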
Numbers without * were called inactive. A selection: hits, their analogues and other compounds. The true share with any hit is near 2.7%.

SMILES | OX1R antag-1 | V1aR counter | OXTR ag | OX1R antag-2 | OXTR potentiate | CHO parental Ca
c1cc2[nH]snc2c2nc(C3CC3)nc12 | 46* | -1 | -1 | -10 | 1 | -10
CCN(Cc1ccccc1)C(=O)Cn1c(=O)n(CC(=O)NCc2ccco2)c(=O)c2sccc21 | 52* | 0 | 0 | -1 | 4 | -4
O=C(c1nn2c(C(F)(F)F)cc(-c3ccccc3)nc2c1Cl)N1CCOCC1 | 7 | -1 | -2 | -29 | -12 | -14
CC(C)OCCCn1c(=N)c(C(N)=S)cc2c(=O)n3ccccc3nc21 | 75* | -1 | -1 | -34 | -8 | -24
CCCCN(C(=O)CSc1ncnc2sccc12)c1c(N)n(Cc2ccccc2)c(=O)[nH]c1=O | 22 | 2 | 3 | -18 | -9 | -18
CCOC(=O)/C=C1/N(C)c2ccccc2C1(C)C | 10 | -2 | -3 | -13 | -9 | -1
Cc1ccc(C)c(S(=O)(=O)N2CCCC2CNC(=O)c2ccc([N+](=O)[O-])cc2)c1 (centres undefined) | 54* | 0 | -1 | -31 | -3 | -2
O=C1N=c2ccc(Br)cc2=C1c1sc(=O)[nH]c1O | 42* | -1 | 0 | -21 | -6 | 3
CC(=O)Nc1ccc(S(=O)(=O)N(Cc2ccco2)Cc2cc3ccccc3[nH]c2=O)cc1 | 39* | 0 | 0 | -13 | -5 | -27
O=C(O)CSc1c2ccccc2cc2ccccc12 | 54* | 0 | 0 | 7 | -2 | -9
N/C(=N\OC(=O)CCCCCN1C(=O)c2ccccc2C1=O)c1ccccc1 | 62* | 1 | 1 | -9 | -4 | -13
O=C(NC(=S)NC1CCS(=O)(=O)C1)c1ccccc1 (centres undefined) | 17 | 1 | 1 | -6 | 1 | 4
O=C(NCCc1ccccc1)c1ccc2c(c1)S(=O)(=O)N=C1CCCCCN12 | 4 | 1 | 1 | -11 | -6 | -18
CCOc1ccc(C(=O)NNC(=O)CN2C(=O)C3CC=CCC3C2=O)cc1OC (centres undefined) | 4 | -1 | 1 | -1 | 1 | -7
COc1ccc(CC(=O)OCC(=O)Nc2ccc(Cl)cc2C)cc1 | 12 | 1 | -1 | -11 | 4 | -16
CCn1nnc2cc(C(=O)Nc3cccc(S(=O)(=O)N(C)C)c3)ccc21 | -1 | 1 | 2 | -7 | -2 | -13
CCOc1ccccc1NC(=O)C1CCCN(S(=O)(=O)c2cccc3cccnc23)C1 (centres undefined) | 38* | 0 | -2 | -23 | 3 | -32
Cc1ccc(NC(=O)c2cc(S(=O)(=O)N(C)C)ccc2N2CCCC2)cc1F | 23 | 3 | -2 | -1 | -5 | -10
COC(=O)c1c(C)oc2ccc(N(C(=O)c3ccncc3)S(=O)(=O)c3ccc(C)cc3C)cc12 | 23 | 6 | 0 | 35 | -7 | 38*
O=C(Nc1ccccc1)Nc1ccc2snnc2c1 | 86* | 12 | 18 | 29 | -22 | 31
CCC(C)NC(=O)c1cccc(OCc2c(C)noc2C)c1 (centres undefined) | 16 | 0 | 0 | -8 | 2 | -12
COC(=O)c1cc(C(=O)OCC(=O)N2CCCCC2)cc([N+](=O)[O-])c1 | 56* | 0 | 0 | 2 | -1 | -7
Cc1nc(NC(=O)c2oc3ccccc3c2C)sc1C(=O)N(C)C | 54* | 1 | 1 | 12 | -7 | -6
Cn1c(O)c(N=NC(=O)CNC(=O)c2cccnc2)c2ccccc21 | 43* | 1 | 0 | -11 | -9 | -7
COc1ccc(/C=N/Nc2nnc(C)n2N)cc1OC(C)=O | 56* | 1 | 1 | -10 | -13 | 1
SMILES | OX1R antag-1 | V1aR counter | OXTR ag | OX1R antag-2 | OXTR potentiate | CHO parental Ca
COc1cc(/C=N/NC(=O)c2cc3c(ccc4ccccc43)o2)cc(OC)c1O | 53* | 2 | 0 | 7 | -4 | -9
O=C(O)CCCCCN1C(=O)/C(=C\c2cn(-c3ccccc3)nc2-c2cccs2)SC1=S | 9 | 0 | 0 | 2 | -5 | -6
O=C(Nc1ccc(-c2nc3ccccc3o2)c(O)c1)c1cc(-n2cnnc2)ccc1Cl | 17 | 2 | 2 | 11 | -6 | 32*
CCOC(=O)C1=C(COC(=O)COc2ccc(C(=O)CC)cc2)NC(=O)NC1C (centres undefined) | 23 | 9 | 11 | 2 | -17 | 18
O=C(Nc1ccccc1)Nc1cc(Cl)cc(Cl)c1 | 84* | 8 | 10 | 65* | -31 | 54*
COc1ccc(C(=O)NCC(=O)N2CCN(C(=O)c3ccco3)CC2)cc1[N+](=O)[O-] | 17 | 0 | 0 | 2 | -2 | -6
O=C(NC(=S)Nc1cccc(NC(=O)c2ccc(Cl)cc2Cl)c1)c1cccs1 | 11 | -1 | -1 | -39 | -9 | -17
Nc1nc(-c2cccnc2)nc2sc3c(c12)CCCC3 | 70* | -1 | -2 | -10 | -8 | -9
COc1ccc(C2=Nn3c([n+](C)c4ccccc43)SC2)cc1 | 42* | 2 | 1 | -33 | -18 | -18
CC(=O)c1c(C)[nH]c(C(=O)OCC(=O)Nc2cccc(S(=O)(=O)N3CCCC3)c2)c1C | 13 | 6 | 6 | 39* | -13 | 29
CC1(C)CC(=O)c2c(O)cc(OCC(=O)N3CCN(c4ccc(F)cc4)CC3)cc2O1 | 9 | 2 | 0 | -22 | -16 | -15
CCN(Cc1ccccc1)C(=O)CN1C(=O)NC(CC)(c2ccc(F)cc2)C1=O (centres undefined) | 15 | 3 | 2 | -6 | -8 | -18
COc1ccccc1Nc1nc(-c2cccnc2)cs1 | 38* | -2 | -3 | -27 | -4 | -19
O=[N+]([O-])c1ccc(/C=N/Nc2nc(N3CCCC3)nc(N3CCCC3)n2)o1 | 9 | 0 | 0 | -12 | -5 | -19
CC[C@@]1(C(=O)OC)N[C@H](CN(C)C(=O)Nc2ccc(OC)cc2)[C@@H]2C(=O)N(C)C(=O)[C@@H]21 | 2 | 2 | 2 | -3 | 5 | -11
O=C(c1cccnc1)c1ncc(C(F)(F)F)cc1Cl | -1 | 0 | 1 | -14 | -7 | 0
COc1ccc(N2CCN(CCNC(=O)Nc3ccc(C)c(Cl)c3)CC2)cc1 | -4 | 12 | 18 | -19 | -19 | -2
